NadD inh = inhibitors of S. aureus NadD, primary screen, biochemical, colorimetric, uHTS. Nicotinate-nucleotide adenylyltransferase NadD (Staphylococcus aureus N315). purified NadD enzyme, colorimetric absorbance read-out. inhibition, % at 20 µM. 0.78% of 360,000 active. AID 602399, 2012; in the data active means inhibition above about 26%
NR3A LBD binder = binders of NR3A ligand-binding domain, primary screen, biophysical, differential scanning fluorimetry, uHTS. Tm shift relative to glycine control, % at 25 µM. 2.5% of 340,000 active. NR3A LBD differential scanning fluorimetry, Tm shift; 0% = protein alone, 100% = glycine-bound protein;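 active means melting temperature shift of at least 10% of the positive control shift, at one fixed dose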
ATG4B inhibitor = ATG4B protease inhibitors, primary screen, biochemical, fluorescence, uHTS; inhibition, % at 8.33 µM; 0.51% of 340,000 active; AID 504462, 2011; Cysteine protease ATG4B (Homo sapiens), Q9Y4P1; ATG4B cleavage of LC3-PLA2, NBD-HPC fluorescence, 1 h; in the data active means inhibition above about 40%
Target sequence (Q9Y4P1 whole entry, looked up): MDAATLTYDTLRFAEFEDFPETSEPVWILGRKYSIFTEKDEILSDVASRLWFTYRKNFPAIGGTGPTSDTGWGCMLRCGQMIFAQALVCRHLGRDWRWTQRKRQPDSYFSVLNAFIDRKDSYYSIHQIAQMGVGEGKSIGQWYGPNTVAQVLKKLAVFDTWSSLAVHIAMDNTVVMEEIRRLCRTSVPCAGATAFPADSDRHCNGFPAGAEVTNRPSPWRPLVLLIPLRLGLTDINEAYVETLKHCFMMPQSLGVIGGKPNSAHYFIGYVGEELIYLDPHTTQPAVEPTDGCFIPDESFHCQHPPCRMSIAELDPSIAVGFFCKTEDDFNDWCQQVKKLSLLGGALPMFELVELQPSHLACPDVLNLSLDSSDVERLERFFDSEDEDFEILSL
UCH37 inh = inhibitors of human UCH37 deubiquitinase, primary screen, biochemical, Ub-AMC cleavage, fluorescence; Ubiquitin carboxyl-terminal hydrolase isozyme L5 (Homo sapiens), Q9Y5K5; purified proteasome/UCH37; inhibition, % (no concentration beside the values); 0.33% of 330,000 active; AID 588478, 2011;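 active means mean inhibition over replicate wells above about 20%, limit read from the data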;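 further: 0% = compound-free wells with enzyme and 100% = wells lacking proteasome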
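Material: human UCH37 enzyme supplied as purified proteasome complex / Amount: 0.15 nM proteasome as dispensed / Buffer or medium: pH 7.4 Tris-HCl (50 mM) with ovalbumin, ATP-MgCl2, DTT / Times: preincubation 30 min, reaction 25 min, room temperature / Technique: AMC fluorescence from Ub-AMC cleavage, excitation 355 nm, emission 460 nm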
SENP1 inh = human SENP1 catalytic domain inhibitors, primary screen, biochemical, FRET, uHTS; recombinant SENP1 catalytic domain, CyPet-SUMO1-YPet FRET cleavage; 0.21% of 360,000 active; Sentrin-specific protease 1 (Homo sapiens), Q9P0U3; inhibition, % at 10 µM;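 active means inhibition at least 30% at 10 µM, raw YFP signal under a set limit, fluorescence ratio 0.5 to 1.5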;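 further: 0% = enzyme with DMSO and 100% = no enzyme wells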
Target sequence (Q9P0U3 419-644 limits assumed): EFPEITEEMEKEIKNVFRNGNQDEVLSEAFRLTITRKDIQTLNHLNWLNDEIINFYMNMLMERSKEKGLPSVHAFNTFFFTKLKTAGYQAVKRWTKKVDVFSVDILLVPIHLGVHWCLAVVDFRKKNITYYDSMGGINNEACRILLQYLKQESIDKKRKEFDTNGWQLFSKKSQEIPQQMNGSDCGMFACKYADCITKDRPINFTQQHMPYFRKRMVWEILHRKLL
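Test system: recombinant human SENP1 catalytic domain, His6-tagged / Medium: pH 8 Tris buffer with EDTA, NaCl, BME, BSA, NP40, catalase / Also added: SUMO1 FRET substrate flanked by Cypet and Ypet, 25 nM / Times: 50 min reaction at room temperature / Signal: FRET, CFP and YFP emission / Control set: no-enzyme low control and enzyme-plus-DMSO high control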
Numbers without * were called inactive; . = no result given. Shown are actives, neighbours in structure and some others; about 3.6% of the full set was active somewhere.

SMILES	NadD inh	NR3A LBD binder	ATG4B inhibitor	UCH37 inh	SENP1 inh
Cc1ccccc1C=Nn1c(-c2ccccn2)n[nH]c1=S	.	.	.	2	.
C[C@@H]1O[C@@H](OC[C@H]2O[C@@H](Oc3c(-c4ccc(O)c(O)c4)oc4cc(O)cc(O)c4c3=O)[C@H](O)[C@@H](O)[C@@H]2O)[C@H](O)[C@H](O)[C@H]1O	-1	5	5	.	18
NC(=S)NN=C1CCOc2ccc(F)cc21	.	.	.	8	.
O=C(Nc1ccc(Cl)cc1)c1ccc(-n2cccn2)c([N+](=O)[O-])c1	-3	23*	0	2	4
CC(=O)Nc1ccc(S(=O)(=O)Nc2nc3ccccc3nc2Cl)cc1	-4	38*	8	-1	-9
O=C1NC(=S)N/C1=C/c1cc([N+](=O)[O-])ccc1O	3	-3	2	20	82
CC(=NNc1nc(-c2ccccc2)cc(-c2ccc(F)cc2)n1)c1cccc(N)c1	.	.	.	2	.
COc1ccc(NC(=O)Nc2cccc3c2O[C@H](CN(C)S(=O)(=O)c2ccc(F)cc2)[C@@H](C)CN([C@H](C)CO)C3=O)cc1	-6	-1	-18	0	1
CC(C)Oc1ccc(CCC(=O)NN=Cc2ccncc2)cc1	.	.	.	1	.
Cc1ccc(O)c(-c2cc(C(=O)Nc3cccnc3)[nH]n2)c1	-2	29*	-1	4	0
CN(C)S(=O)(=O)c1cccc(NC(=O)COC(=O)c2cc(-c3cccc(Br)c3)nc3ccccc23)c1	16	22*	-12	-4	2
CC(C)CNC(=O)c1cccc(NC(=O)COc2cccc([N+](=O)[O-])c2)c1	-1	2	-3	2	2
CCNc1nc(NCC)n2c(SC(C(=O)Nc3cc(Cl)cc(Cl)c3)c3ccccc3)nnc2n1 (stereo not given)	25	11*	-7	6	2
CC(=O)Nc1ccc(C(=O)NCCc2ccccc2)cc1	4	16*	-13	7	1
NC(=O)C[n+]1cccc(C=NO)c1	.	.	.	0	.
O=C(Nc1ccc(-c2cn3ccccc3n2)cc1)c1cccs1	7	25*	-4	-145	0
Cc1nc2cc(C(=O)O)ccc2n1-c1ccc(F)cc1F	-3	15*	-1	2	6
CCOc1cc(/C=C2/C(=O)ON=C2C)cc(Br)c1O	-4	21*	1	4	4
O=C(Nc1ccc(N=Nc2ccccc2)cc1)c1cccc(Cl)c1	5	26*	-4	4	3
c1ccc(-c2nc(NCc3cccnc3)c3ccccc3n2)cc1	2	-10	14	1	-1
O=C1OCCN1C(=O)[C@H]1[C@H](c2ccc([N+](=O)[O-])cc2)C(c2ccc(F)cc2)=NN1c1ccc(Br)cc1	18	13*	-2	4	3
O=C(CNc1cccc2ccccc12)NN=Cc1ccccn1	.	.	.	-1	.
O=C(CC1SC(=NCCc2ccccc2)N(/N=C/c2cccs2)C1=O)Nc1ccc(Cl)cc1 (stereo not given)	2	21*	6	.	2
CNC(=S)NN=C(C)c1cccc([N+](=O)[O-])c1	.	.	.	4	.
Cc1ccc(-c2c(C(=O)NN=Cc3ccsc3)nnn2-c2nonc2N)cc1	.	.	.	3	.
SMILES	NadD inh	NR3A LBD binder	ATG4B inhibitor	UCH37 inh	SENP1 inh
O=C(CC1Sc2ncnn2C1=O)Nc1ccc(Cl)cc1 (stereo not given)	.	-3	-5	7	.
Clc1ccc(N=c2ssnc2Cl)cc1	28	14*	-18	2	0
CC(C)NC(=S)NNC(=O)C12CC3CC(CC(C3)C1)C2	-6	11*	-4	1	2
CC(=NNC(=O)CNC(=O)c1ccc(Br)cc1)c1ccco1	.	.	.	0	.
O=[N+]([O-])c1ccc(C=NNc2ccnc3cc(Cl)ccc23)o1	.	.	.	6	.
CCOc1ccc(CCNC(=O)COC(=O)c2cccs2)cc1OCC	-2	1	1	2	1
O=C(CCCN1C(=O)/C(=C/c2cccs2)SC1=S)Nc1ccc(C(=O)O)cc1	-5	-3	13	8	-8
Cc1ccc(S(=O)(=O)n2c3ccc(Cl)cc3c3nc(C)sc32)cc1	-5	27*	-14	0	-1
c1ccc(-c2nc(NCc3cccs3)c3ccccc3n2)cc1	-5	18*	12	4	2
Cc1nn(-c2ccccc2)c(Cl)c1C=NNc1ccc(S(=O)(=O)Nc2ccccc2C(=O)O)cc1[N+](=O)[O-]	.	.	.	23*	.
Cc1cc(NS(=O)(=O)c2ccc(NC(=O)c3oc4ccccc4c3C)cc2)no1	-5	14*	1	3	-3
CSc1cc(C)n(-c2ccccc2)c(=S)c1C(C)=O	1	12*	-1	7	4
Cc1cc(C)c(C#N)c(Nc2ccc(F)cc2)n1	7	-1	6	-20	0
CC(C)c1cc(C(=O)NN=C/C(Br)=C/c2ccccc2)n[nH]1	.	.	.	8	.
CC(CC(=O)Nc1ccc(N(C)C)cc1)=NNC(=O)c1ccc(C(C)(C)C)cc1	.	.	.	4	.
CCOC(=O)Cc1csc(NC(=O)c2cccc(OC)c2)n1	-4	1	-12	5	0
O=C(Nc1ccc(NC(=O)c2ccco2)c(Cl)c1)c1ccc2c(c1)OCCO2	-14	31*	-2	-15	3
Cn1c(=O)c2c([nH]c(=S)n2CCCc2ccccc2)n(C)c1=O	24	4	2	4	-2
O=C(Cc1ccccc1)NN=Cc1ccccn1	.	.	.	1	.
CCOC(=O)N1CCC(N2C(=O)c3ccc(C(=O)O)cc3C2=O)CC1	1	5	-9	3	1
Cc1ccc2[nH]c(O)c(N=Nc3nc4ccccc4s3)c2c1	11	-2	-12	6	35*
O=C(Nc1ccccc1)Nc1csc2ccccc12	-2	31*	-16	3	-1
O=C(Cc1ccccc1)NN=Cc1cc(Br)cc(Br)c1O	.	.	.	-1	.
COc1cc(OC)c2c(N)c(C#N)c(C(F)(F)C(F)(F)F)nc2c1	-3	-1	-1	-24	0
CCOc1cc(C=NN2C(=O)NC3(CCCCC3)C2=O)cc(Br)c1O	.	.	.	-4	.
Cc1[nH]c2ccccc2c1C(=O)/C=C/c1ccccc1Cl	-8	27*	-7	2	2
CC(=O)c1ccc(NC(=O)NC2CC(=O)N(c3ccc4c(c3)OCCO4)C2)cc1 (stereo not given)	-6	14*	-6	3	2
Cc1ccc(C2CC2C(=O)NNC(=S)Nc2cccc(C)c2)cc1 (stereo not given)	-2	-9	1	2	2
O=C(NN=Cc1c(F)cccc1Cl)C1CC1	.	.	.	2	.
